Experiments:
Assay type in all cases: cell-based, COS-7
[1] = biological target: Sodium-dependent noradrenaline transporter (Homo sapiens, UniProt P23975); experiment: Displacement of [3H]dopamine from human NET expressed in COS7 cells
Method in brief: (§1)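 Ki derived from inhibition of radiolabelled substrate uptake into COS-7 cells transiently expressing hDAT or hNET ([3H]dopamine) or hSERT ([3H]5-HT). […] Three to six experiments in triplicate, mean with SE interval.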

[2] = biological target: Sodium-dependent serotonin transporter (Homo sapiens, UniProt P31645); experiment: Displacement of [3H]5HT from human SERT expressed in COS7 cells; method in brief: as §1
Sodium-dependent serotonin transporter, sequence (P31645 whole entry): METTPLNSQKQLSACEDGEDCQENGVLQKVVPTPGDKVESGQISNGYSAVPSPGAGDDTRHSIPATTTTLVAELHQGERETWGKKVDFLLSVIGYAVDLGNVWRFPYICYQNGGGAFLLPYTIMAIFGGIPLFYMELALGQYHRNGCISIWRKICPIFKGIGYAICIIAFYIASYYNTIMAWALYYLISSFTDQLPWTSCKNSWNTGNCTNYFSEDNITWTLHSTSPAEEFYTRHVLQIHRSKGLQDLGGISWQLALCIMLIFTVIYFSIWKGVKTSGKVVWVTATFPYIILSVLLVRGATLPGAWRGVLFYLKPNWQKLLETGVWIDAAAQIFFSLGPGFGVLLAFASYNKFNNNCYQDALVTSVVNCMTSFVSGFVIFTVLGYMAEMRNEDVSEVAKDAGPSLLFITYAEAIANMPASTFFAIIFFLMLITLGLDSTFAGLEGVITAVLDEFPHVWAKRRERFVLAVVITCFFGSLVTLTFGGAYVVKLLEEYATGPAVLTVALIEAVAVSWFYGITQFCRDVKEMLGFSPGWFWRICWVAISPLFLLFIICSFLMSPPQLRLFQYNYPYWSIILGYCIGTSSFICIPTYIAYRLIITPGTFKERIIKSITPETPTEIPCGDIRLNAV

[3] = biological target: T1, Sodium-dependent dopamine transporter (Homo sapiens, UniProt Q01959); experiment: Displacement of [3H]dopamine from human DAT expressed in COS7 cells; method in brief: as §1
T1 sequence (Q01959 whole entry): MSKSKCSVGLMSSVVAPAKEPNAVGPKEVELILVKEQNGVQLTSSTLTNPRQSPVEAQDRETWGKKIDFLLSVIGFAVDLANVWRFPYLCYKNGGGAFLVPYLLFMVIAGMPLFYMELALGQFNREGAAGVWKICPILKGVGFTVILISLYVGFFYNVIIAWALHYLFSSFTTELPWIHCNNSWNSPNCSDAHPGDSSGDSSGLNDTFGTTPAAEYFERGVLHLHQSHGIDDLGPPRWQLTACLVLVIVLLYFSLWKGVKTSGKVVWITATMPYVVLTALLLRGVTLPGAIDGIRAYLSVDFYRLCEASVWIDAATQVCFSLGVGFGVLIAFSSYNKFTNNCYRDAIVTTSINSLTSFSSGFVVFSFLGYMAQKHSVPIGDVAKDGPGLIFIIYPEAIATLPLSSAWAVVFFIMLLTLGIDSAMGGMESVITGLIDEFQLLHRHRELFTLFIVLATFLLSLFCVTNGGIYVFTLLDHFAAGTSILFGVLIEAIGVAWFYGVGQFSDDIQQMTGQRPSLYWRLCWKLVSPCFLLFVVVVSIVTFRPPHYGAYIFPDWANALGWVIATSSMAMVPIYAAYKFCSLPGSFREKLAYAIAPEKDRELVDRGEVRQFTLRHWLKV

[4] = biological target: T1, Sodium-dependent dopamine transporter; experiment: Displacement of [3H]CFT from human DAT expressed in COS7 cells
Method in brief: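 Competition binding on intact COS-7 cells transiently expressing hDAT, with [3H]CFT (2β-carbomethoxy-3β-(4-fluorophenyl)tropane) as radioligand. Ki from nonlinear regression, using a KD for [3H]CFT determined in parallel. Mean of two to three experiments in triplicate, with SE interval.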

Sodium-dependent noradrenaline transporter, sequence (P23975 whole entry): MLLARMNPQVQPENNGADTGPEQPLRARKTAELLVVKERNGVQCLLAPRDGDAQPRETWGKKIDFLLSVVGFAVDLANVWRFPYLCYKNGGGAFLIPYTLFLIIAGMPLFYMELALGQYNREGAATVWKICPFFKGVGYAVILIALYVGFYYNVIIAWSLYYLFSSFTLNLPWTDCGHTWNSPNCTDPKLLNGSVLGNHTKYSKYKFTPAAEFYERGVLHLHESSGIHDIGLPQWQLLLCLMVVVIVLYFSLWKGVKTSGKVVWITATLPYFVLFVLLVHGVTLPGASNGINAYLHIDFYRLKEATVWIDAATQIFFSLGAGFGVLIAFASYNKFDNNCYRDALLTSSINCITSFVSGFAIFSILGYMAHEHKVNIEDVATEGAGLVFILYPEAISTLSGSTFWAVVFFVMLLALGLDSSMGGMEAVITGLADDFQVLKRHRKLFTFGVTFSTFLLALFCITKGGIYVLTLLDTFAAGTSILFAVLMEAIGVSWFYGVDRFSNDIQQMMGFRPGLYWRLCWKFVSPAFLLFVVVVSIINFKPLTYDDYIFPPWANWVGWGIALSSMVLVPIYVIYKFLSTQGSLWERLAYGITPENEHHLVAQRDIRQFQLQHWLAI

Structure (SMILES)	Ki [1] [nM]	Ki [2] [nM]	Ki [3] [nM]	Ki [4] [nM]
COC(=O)[C@@H]1C2CCC(C[C@@H]1c1ccc(Cl)c(Cl)c1)N2C (some centres undefined)	5	12	2.3	0.2
CCN(CC)c1ccc2c(-c3ccc(S(=O)(=O)NC[C@H]4CC[C@H](C(=O)NCCN5C6CCC5[C@@H](C(=O)OC)[C@@H](c5ccc(Cl)c(Cl)c5)C6)CC4)cc3S(=O)(=O)[O-])c3ccc(=[N+](CC)CC)cc-3oc2c1 (some centres undefined)	627	705	436	
CCN(CC)c1ccc2c(-c3ccc(S(=O)(=O)NCCCCCC(=O)NCCN4C5CCC4[C@@H](C(=O)OC)[C@@H](c4ccc(Cl)c(Cl)c4)C5)cc3S(=O)(=O)[O-])c3ccc(=[N+](CC)CC)cc-3oc2c1 (some centres undefined)	194	392	62	18
CCN(CC)c1ccc2c(-c3ccc(S(=O)(=O)NCCCCCC(=O)NCCOC(=O)[C@@H]4C5CCC(C[C@@H]4c4ccc(Cl)c(Cl)c4)N5C)cc3S(=O)(=O)[O-])c3ccc(=[N+](CC)CC)cc-3oc2c1 (some centres undefined)	177	1490	72	27
COC(=O)[C@@H]1C2CCC(C[C@@H]1c1ccc(Cl)c(Cl)c1)N2CCNC(=O)CCCN1CCCc2cc3c(cc21)C(C)(C)C1=CC(=[N+](C)C)C=CC1=C3 (some centres undefined)	308	227	250	50

From ChEMBL document CHEMBL1141227, “Rhodamine-labeled 2beta-carbomethoxy-3beta-(3,4-dichlorophenyl)tropane analogues as high-affinity fluorescent probes for the dopamine transporter” (J Med Chem, 2005)
